Hit rate of the full screen: of about 360,000 compounds, about 5,400 (1.5%) were called active.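 The calls were made as follows: active = inhibition above a per-plate cutoff, the mean inhibition of test compounds on that plate plus 3 SD (cut at about 49% in these data); inactive = the rest.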 Shown is part of a subset that was picked to be rich in actives.
Biological target: Trace amine-associated receptor 1 (Homo sapiens) (UniProt Q96RJ0)
Assay: human TAAR1 antagonists, primary screen, Fluo-8 calcium fluorescence, CHO RD-HGA16 cells (AID 624466);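 also: 0% = DMSO plus EC80 beta-PEA response and 100% = DMSO alone without agonist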
Conditions: CHO RD-HGA16 TAAR1, Fluo-8 calcium fluorescence, antagonist; at 3 µM; stronger effect = higher value
Outline: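 Test system – hTAAR1-expressing CHO RD-HGA16 cells, Gα16-coupled · Reagent – β-PEA at EC80 concentration, post-compound challenge · Compound dosing – 3 µM, single point · Timing – 140 s kinetic read after compound, 140 s after agonist · Detection – Fluo-8 intracellular calcium dye fluorescence, real-time kinetic reads · Control set – DMSO and EC80 PEA controls · Repeats – n of 1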

Sequence of Trace amine-associated receptor 1 (Homo sapiens) (Q96RJ0 whole entry, looked up): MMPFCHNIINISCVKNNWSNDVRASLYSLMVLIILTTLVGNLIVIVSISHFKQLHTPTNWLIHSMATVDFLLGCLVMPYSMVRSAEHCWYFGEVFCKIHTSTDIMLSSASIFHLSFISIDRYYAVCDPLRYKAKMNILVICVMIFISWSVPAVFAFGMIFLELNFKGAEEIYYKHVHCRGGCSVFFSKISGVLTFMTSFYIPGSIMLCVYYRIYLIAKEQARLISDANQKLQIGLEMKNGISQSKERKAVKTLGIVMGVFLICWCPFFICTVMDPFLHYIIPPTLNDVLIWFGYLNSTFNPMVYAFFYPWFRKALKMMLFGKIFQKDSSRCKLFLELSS

Row | SMILES | inhibition
1 | O=C1NC(=O)C(C/C=C/c2ccccc2)C(=O)N1 | 9.88% (inactive)
2 | O=C1C2(Cl)C3(Cl)C4(Cl)C(Cl)(Cl)C5(Cl)C3(Cl)C1(Cl)C5(Cl)C24Cl (stereo unspecified) | 64.1% (active)
3 | OC(CNC1CCCCC1)c1ccccc1 (stereo unspecified) | -11.8% (inactive)
4 | CSCCC(c1nnnn1C(C)(C)C)N1CCC(n2c(=O)[nH]c3ccccc32)CC1 (stereo unspecified) | 52.1% (active)
5 | CC(C)(C)c1ccc(OC(=O)N2CCCCC2)cc1 | 21.5% (inactive)
6 | COC1=CC=C2[C@H]3Cc4ccc(OC)c5c4[C@@]2(CCN3C)C1O5 (stereo partly specified) | -0.15% (inactive)
7 | COc1ccc(CN2CCN(c3ccccc3F)CC2)c(OC)c1 | -21.7% (inactive)
8 | O=c1[nH]c2ccccc2n1C1CCN(C(c2ccccc2)c2nnnn2Cc2ccccc2)CC1 (stereo unspecified) | 52.2% (active)
9 | CCN(CC)C(=O)[C@@H]1C=C2c3cccc4[nH]c(Br)c(c34)C[C@H]2N(C)C1 | -12.3% (inactive)
10 | CCCCC(=O)N/N=C/c1c(O)n(CCC2=CCCCC2)c(=O)[nH]c1=O | -20.4% (inactive)
11 | COC(=O)C1=C(c2ccc(Cl)c(C(F)(F)F)c2)C[C@@H]2CC[C@H]1N2C(=O)NC1CC1 | 36.7% (inactive)
12 | Cc1ccc(Cn2nnnc2CN2CCC(n3nnc4ccccc43)CC2)cc1 | -2.23% (inactive)
13 | CC(Cc1ccccc1)NCCC(c1ccccc1)c1ccccc1 (stereo unspecified) | 45.6% (inactive)
14 | COC(=O)C1=C(c2ccc(-c3ccccc3)c(F)c2)C[C@@H]2CC[C@H]1N2C(=O)NCc1ccc(F)cc1 | -7.93% (inactive)
15 | Cn1c(O)c(C=NCCCC(=O)O)c(=O)n(C)c1=O | -5.57% (inactive)
16 | Cc1cc(-c2ccc(N)c(C)c2)ccc1N | 6.17% (inactive)

Row | SMILES | inhibition
17 | COC(=O)C1=C(c2ccc(OCc3ccccc3)cc2)C[C@@H]2CC[C@H]1N2C(=O)NCc1ccc(Cl)cc1 | -21.6% (inactive)
18 | CC[N+]1(C)CCCC(OC(=O)C(O)(c2ccccc2)c2ccccc2)C1 (stereo unspecified) | -0.72% (inactive)
19 | COc1ccc(-n2nnnc2C(c2cccc3ccccc23)N2CCC(n3c(=O)[nH]c4ccccc43)CC2)cc1 (stereo unspecified) | 40.3% (inactive)
20 | COC(=O)C1=C(c2ccc(OCc3ccccc3)cc2)C[C@@H]2CC[C@H]1N2C(=O)NCc1cccc(F)c1 | -9.38% (inactive)
21 | CN(C)/C=C(\C=[N+](C)C)c1[nH]ncc1[N+](=O)[O-] | -2.16% (inactive)
22 | O=c1[nH]c(=O)n(-c2ccccc2)c(O)c1C=NC12CN3CN(CN(C3)C1)C2 | 3.93% (inactive)
23 | CCCCCCN=C(CC)c1c(O)n(CCCC)c(=O)[nH]c1=O | 4.8% (inactive)
24 | COC(=O)C1=C(c2ccccc2OCc2ccccc2)C[C@@H]2CC[C@H]1N2C(=O)NCc1ccc(OC)cc1 | 56.6% (active)
25 | O=c1[nH]c2ccccc2n1C1CCN(C(c2ccnc3ccccc23)c2nnnn2Cc2ccccc2)CC1 (stereo unspecified) | 54.6% (active)
26 | CCOC(=O)C1SC2(C(F)(F)C(F)F)CC1(O)c1c(c(OC)c3occc3c1OC)O2 (stereo unspecified) | 65.5% (active)
27 | c1cc2c(cc1CCNC1CCCCCC1)OCO2 | -6.33% (inactive)
28 | Cc1cc(N2CCNC[C@@H]2C)ccc1N1CC[C@H](O)C1 | -25.4% (inactive)
29 | CCCCC(=O)N/N=C/c1c(O)n(CC)c(=S)n(CC)c1=O | 63.8% (active)
30 | c1ccc(CCNC2CCCCCC2)cc1 | 85.7% (active)
31 | CCC(C)NC1(c2ccccc2)CCCCC1 (stereo unspecified) | -0.42% (inactive)
